Data set [1] concerns the target T1, Vasopressin V1b receptor (Homo sapiens, UniProt P47901).
T1 sequence (P47901 whole entry): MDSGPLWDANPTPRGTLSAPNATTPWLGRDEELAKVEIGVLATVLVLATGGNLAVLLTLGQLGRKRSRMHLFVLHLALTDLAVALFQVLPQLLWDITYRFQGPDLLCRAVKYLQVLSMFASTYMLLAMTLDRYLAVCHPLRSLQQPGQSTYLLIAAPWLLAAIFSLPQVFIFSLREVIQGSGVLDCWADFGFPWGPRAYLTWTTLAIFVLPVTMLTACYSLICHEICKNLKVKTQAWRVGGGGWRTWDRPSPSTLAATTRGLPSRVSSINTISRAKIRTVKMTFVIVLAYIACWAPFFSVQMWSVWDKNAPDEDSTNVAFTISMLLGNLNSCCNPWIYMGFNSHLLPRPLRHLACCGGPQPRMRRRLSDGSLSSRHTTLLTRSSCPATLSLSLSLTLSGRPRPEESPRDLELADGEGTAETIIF
The data set can be described thus: Displacement of [3H]AVP from human vasopressin V1b receptor expressed in CHO cell membranes after 60 mins by TopCount microplate scintillation counting method.

Data set [2] is filed under the species Homo sapiens. Kind of data set: Selectivity index, ratio of Ki for human vasopressin V1a receptor to Ki for human vasopressin V1b receptor. The method in brief:
(§1)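 Selectivity was calculated from human receptor Ki values as Ki hOT/Ki hV1b or Ki hV1a/Ki hV1b. Each Ki is the mean of at least two experiments (MSR 2.8).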

The species named for data set [3] is Homo sapiens. Kind of data set: Selectivity index, ratio of Ki for human oxytocin receptor to Ki for human vasopressin V1b receptor. Summed up: as §1
Data set [4] is described as follows: Intrinsic clearance in human liver microsomes. The format is ADME, microsome. To be noted: read-out: CLH. Summed up: (§2)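 Intrinsic clearance was measured in human and rat liver microsomes, in µL/min/mg. Values are means of at least two experiments.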
A general note: Liver microsomes are vesicles of endoplasmic reticulum, rich in cytochrome P450 enzymes.

A short description of data set [5]: Intrinsic clearance in rat liver microsomes. The format is ADME, microsome. To be noted: read-out: CLH. The method in brief: as §2
Data set [6] can be described thus: Elimination half life in rat at 2 mg/kg, iv. The format is ADME, organism-based. To be noted: in vivo, read-out: beta t1/2 (converted). Summed up:
(§3)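 Rat PK after a 2 mg/kg intravenous dose. Plasma clearance (L/h/kg), terminal half-life (h) and steady-state volume of distribution (L/kg) were derived.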

Data set [7] in a line: Volume of distribution at steady state in rat at 2 mg/kg, iv. The format is ADME, organism-based. To be noted: in vivo, read-out: Vdss. The method in brief: as §3
Data set [8] can be described thus: Clearance in rat plasma at 2 mg/kg, iv. The format is ADME, organism-based. Summed up: as §3
The nature of data set [9]: Oral bioavailability in rat at 10 mg/kg. The format is ADME, organism-based. To be noted: in vivo. The method in brief: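 Rat oral dosing, at 10 or 5 mg/kg depending on compound. Oral bioavailability (%) was calculated.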
A short description of data set [10]: Ratio of AUC in rat brain to plasma at 10 mg/kg, ip measured after 8 hrs. The format is ADME, organism-based. To be noted: read-out: Ratio AUC. Summed up: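 Rats were dosed 10 mg/kg intraperitoneally. Brain and plasma AUC were taken over an 8 h period, and the brain:plasma ratio was calculated from them.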
In data set [11] the test system is Rattus norvegicus. The data set can be described thus: Antidepressant like activity in Sprague-Dawley rat assessed as floating time at 3 mg/kg, ip administered at 24, 4 and 0.5 hrs prior to test by forced swimming test. The format is functional. Summed up: (§4)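 Rat forced swim test. Drug given intraperitoneally at 3 mg/kg, dosed 24, 4 and 0.5 h before testing. Floating, swimming and climbing times were scored. Nomifensine served as positive control. Data reported as mean ± SEM.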

The test system of data set [12] is Rattus norvegicus. Kind of data set: Antidepressant like activity in Sprague-Dawley rat assessed as swimming time at 3 mg/kg, ip administered at 24, 4 and 0.5 hrs prior to test by forced swimming test. The format is functional. The method in brief:
as §4

Data set [13] deals with Rattus norvegicus. The data set can be described thus: Antidepressant like activity in Sprague-Dawley rat assessed as climbing time at 3 mg/kg, ip administered at 24, 4 and 0.5 hrs prior to test by forced swimming test. The format is functional. The method in brief: as §4

The term Ki denotes the equilibrium dissociation constant of an inhibitor or competing ligand from its target. A high value points to weaker binding. Usually clearance stands for the volume of plasma or blood freed of the substance per unit of time. A lower clearance goes with inefficient removal. As a reminder, the bioavailability is the share of a dose that reaches the circulation, judged against a reference dose that is usually intravenous.

With `CCOc1ccc(OC)cc1C1(N2CCN(c3ccncc3)CC2)C(=O)N(S(=O)(=O)c2cccc3cccnc23)c2ccc(C#N)cc21` (stereo not drawn), in data set [1], the Ki amounted to 5 nM. Further, the Ratio Ki in [2] was 79; in data set [3], 34. Also, the microsomal CLint was 170 µL/min/mg in [4] and 210 µL/min/mg in [5]. Further, the half-life in data set [6] was 2.4 h. In data set [7], the Vd was determined as 10 L/kg. This compound showed a clearance in data set [8] of 46.7 mL/min/kg. In addition, the bioavailability in data set [9] was determined as 18%. Moreover, the Kp at 8 h in data set [10] came out at 1.4. The Time is listed as 159.15 s in data set [11], 12.46 s in data set [12] and 125.69 s in [13].

(Values after ChEMBL document CHEMBL4265879, “Novel, potent, selective and brain penetrant vasopressin 1b receptor antagonists” (Bioorg Med Chem Lett, 2018).)
